Screening data: PubChem BioAssay, several laboratories
Hits are enriched below; roughly 6.6% of the tested compounds scored in any of these assays.
HUVEC inhibit: blocks proliferation of human endothelial cells. viability, % at 10 µM (by protocol). AID 648. HUVEC proliferation, CellTiter-Glo luminescence, 72 h; hits give low values. actives 1.1% (n = 86,000);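 active = viability at or below 30%; inactive = viability above 30%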;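 also: 100% = median luminescence of DMSO-only cell control wells on each plate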
H69AR inhibit: blocks growth of human H69AR lung tumor cells; H69AR lung tumor viability, ATP luminescence, 72 h; hits give low values; viability, % at 10 µM; actives 6% (n = 85,000); AID 598;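 active = viability at or below 40%; inactive = viability above 40%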;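 also: multidrug resistant small cell line overexpressing MRP-1 efflux transporter; 100% = mean luminescence of untreated control wells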
Jurkat viability: cytotoxic compounds reducing Jurkat cell viability | Jurkat E6.1 viability, ATP luminescence, 48 h | inhibition, % at 4 µM | actives 1.2% (n = 56,000);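 active = inhibition above the mean inhibition of all tested compounds plus 3 SD, cut at about 28% in these data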
Fibroblast inh: blocks proliferation of human lung fibroblasts | viability, % at 10 µM | LL 47 human lung fibroblast viability, ATP luminescence; hits give low values | actives 1.1% (n = 85,000);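 active = viability at or below 50% in the single dose screen; inactive = viability above 50%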;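 also: compound exposure lasted 72 h before the ATP readout; 100% = median luminescence of untreated cell-only wells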
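material = human LL 47 lung fibroblast cells | dosing = compounds added from tenfold dosing solution, 0.1% DMSO final | timing = overnight cell rest, 72 h compound treatment at 37 °C | measured by = CellTiter-Glo luminescence measuring cellular ATP | evaluation = % viability versus median cells-only luminescence | control set = cell-only wells, no compound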
Numbers without * were called inactive.

How did COc1cc(/C=C2\C(=O)N(CCC#N)N=C2C)c(Br)cc1OC(C)C do in these assays?
HUVEC inhibit: 69; H69AR inhibit: 16*; Fibroblast inh: 85

What do the screens show for `CC1=CCC(C(=O)O)(C(=O)N/N=C/c2cccs2)C(c2ccc([N+](=O)[O-])cc2)C1` (centres undefined)?
HUVEC inhibit: 105; H69AR inhibit: 103; Fibroblast inh: 102

How did COc1ccc(CCNC(=O)CSc2nnc(-c3ccc(F)cc3)o2)cc1OC do in these assays?
HUVEC inhibit: 93; H69AR inhibit: 88; Jurkat viability: 14; Fibroblast inh: 103

Results for Cc1nnc(SCCn2c(N3CC(C)CC(C)C3)nc3c2c(=O)[nH]c(=O)n3C)s1 (centres undefined) ?
HUVEC inhibit: 89; H69AR inhibit: 90; Jurkat viability: 0; Fibroblast inh: 102

Results for COc1ccc(CS(=O)(=O)/C(Cl)=C(/Cl)C(=O)Nc2ccc(OC)nc2)cc1 ?
HUVEC inhibit: 2.6*; H69AR inhibit: 0.0*; Fibroblast inh: 4.8*

How did Cc1ccc(NC(=O)CSC(N)=O)cc1Cl do in these assays?
HUVEC inhibit: 59; H69AR inhibit: 18*; Jurkat viability: 5; Fibroblast inh: 98

Results for COCCN1CSC(=S)N(Cc2ccco2)C1 ?
HUVEC inhibit: 70; H69AR inhibit: 0.8*; Fibroblast inh: 82

How did C=CCn1c(SCc2nc3ccccc3nc2C)nnc1-c1ccoc1C do in these assays?
HUVEC inhibit: 94; H69AR inhibit: 89; Jurkat viability: 5; Fibroblast inh: 104

What do the screens show for `CC(C)C(=O)Nc1ccc(C(=O)NCc2cccnc2)cc1`?
HUVEC inhibit: 102; H69AR inhibit: 36*; Jurkat viability: 82*; Fibroblast inh: 100

How did CCOC(=O)Cc1csc(NC(=O)c2ccc3c(c2)OCO3)n1 do in these assays?
HUVEC inhibit: 104; H69AR inhibit: 88; Jurkat viability: 2; Fibroblast inh: 105

Results for CCOC(=O)C1C(=O)NC(N2CCOCC2)=NC1c1ccco1 (centres undefined) ?
HUVEC inhibit: 96; H69AR inhibit: 99; Jurkat viability: 7; Fibroblast inh: 97

Results for CCOc1ccccc1C(=O)N(Cc1ccccc1)Cc1cc2cc3c(cc2[nH]c1=O)OCCO3 ?
HUVEC inhibit: 19*; H69AR inhibit: 9.0*; Fibroblast inh: 26*

What do the screens show for `Brc1ccc(C2=Nn3c(nnc3-c3n[nH]c4c3CCC4)SC2)cc1`?
HUVEC inhibit: 48; H69AR inhibit: 20*; Jurkat viability: 79*; Fibroblast inh: 41*

How did Cc1oc(-c2ccc(Cl)cc2)nc1CN1CCC(C(=O)N2CCN(Cc3ccccc3)CC2)CC1 do in these assays?
HUVEC inhibit: 16*; H69AR inhibit: 83; Jurkat viability: 13; Fibroblast inh: 82

How did COc1ccc(N2CCN(C(c3ccccc3)c3sc4nc(C)nn4c3O)CC2)cc1 (centres undefined) do in these assays?
HUVEC inhibit: 97; H69AR inhibit: 95; Jurkat viability: 2; Fibroblast inh: 99

What do the screens show for `COc1ccc(NC(C)=O)cc1NC(=O)CSc1nc2ncccc2[nH]1`?
HUVEC inhibit: 96; H69AR inhibit: 108; Jurkat viability: -4; Fibroblast inh: 104

Results for CCOC(=O)Cc1c(C)nc2c(-c3cccc(Br)c3)c[nH]n2c1=O ?
HUVEC inhibit: 4.7*; H69AR inhibit: 28*; Jurkat viability: 16; Fibroblast inh: 63

Results for Cc1cc(C)c2nc(N3CCCN(C(=O)c4ccco4)CC3)c(C#N)cc2c1 ?
HUVEC inhibit: 98; H69AR inhibit: 35*; Jurkat viability: -1; Fibroblast inh: 97

How did COc1ccc(C)cc1NC(=O)CC(O)(C(F)(F)F)C(F)(F)F do in these assays?
HUVEC inhibit: 87; H69AR inhibit: 74; Fibroblast inh: 97

Results for N/C(=N\c1nc2ccccc2o1)NC(=O)c1ccccc1NC(=O)c1ccccc1 ?
HUVEC inhibit: 70; H69AR inhibit: 27*; Fibroblast inh: 70

Results for CCc1ccc2nc(SCC(=O)N3CC(=O)Nc4ccccc43)c(C#N)cc2c1 ?
HUVEC inhibit: 32; H69AR inhibit: 5.2*; Fibroblast inh: 65

What do the screens show for `CC1=NC(=O)C(N=Nc2cccc3ccccc23)N1c1ccccc1` (centres undefined)?
HUVEC inhibit: 94; H69AR inhibit: 85; Fibroblast inh: 96

Results for CC1(C)Cc2c(sc3c2c(=N)n(Cc2ccco2)c(=O)n3CC(=O)Nc2ccc(Cl)cc2)CO1 ?
HUVEC inhibit: 78; H69AR inhibit: 88; Jurkat viability: -8; Fibroblast inh: 22*

How did c1ccc(-c2c(-c3ccccc3)n(Cc3ccco3)c3ncnc(NCCCn4ccnc4)c23)cc1 do in these assays?
HUVEC inhibit: 44; H69AR inhibit: 9.1*; Fibroblast inh: 86

How did c1ccc(-c2ccccc2-c2nc(-c3cccnc3)no2)cc1 do in these assays?
HUVEC inhibit: 76; H69AR inhibit: 76; Jurkat viability: 5; Fibroblast inh: 95

Results for CS(=O)(=O)N(CC(=O)N1CCc2ccccc2C1)c1ccc2c(c1)OCO2 ?
HUVEC inhibit: 102; H69AR inhibit: 90; Jurkat viability: 2; Fibroblast inh: 104

Results for O=C(CCN1CCN(Cc2ccccc2)CC1)Nc1cccc(Cl)c1 ?
HUVEC inhibit: 80; H69AR inhibit: 86; Jurkat viability: 3; Fibroblast inh: 96

Results for CC1CC(C)CN(CCCNC(=O)c2csc3c2CCCC3)C1 (centres undefined) ?
HUVEC inhibit: 98; H69AR inhibit: 85; Fibroblast inh: 93

What do the screens show for `Cc1cccc(N2CCN(C(=O)c3ccc(CS(=O)(=O)c4ccccc4C)o3)CC2C)c1` (centres undefined)?
HUVEC inhibit: 43; H69AR inhibit: 25*; Jurkat viability: 94*; Fibroblast inh: 59

How did O=C(CSc1nnc(-c2cccs2)o1)N1CCc2ccccc21 do in these assays?
HUVEC inhibit: 101; H69AR inhibit: 87; Jurkat viability: 5; Fibroblast inh: 95

How did O=C(NC1CCCCC1)C1CCN(c2cnccn2)CC1 do in these assays?
HUVEC inhibit: 96; H69AR inhibit: 109; Jurkat viability: 7; Fibroblast inh: 110

What do the screens show for `CSc1cccc(NC(=O)Nc2ccc(Cl)cc2)c1`?
HUVEC inhibit: 97; H69AR inhibit: 86; Fibroblast inh: 94

Results for COc1cc(NC(=O)c2cc(C(C)C)on2)c(OC)cc1Cl ?
HUVEC inhibit: 97; H69AR inhibit: 56; Fibroblast inh: 88

What do the screens show for `CCn1c(=O)c(C(=O)Nc2cnccn2)c(O)c2ccccc21`?
HUVEC inhibit: 112; H69AR inhibit: 92; Jurkat viability: -6; Fibroblast inh: 94

Results for COc1ccccc1NC(=O)N1CCC(c2nc3cc(C)c(C)cc3[nH]2)CC1 ?
HUVEC inhibit: 37; H69AR inhibit: 27*; Fibroblast inh: 48*

How did Cc1nn(-c2ccccc2)c(C)c1C(=O)OCC(=O)N1c2ccccc2NC(=O)C1(C)C do in these assays?
HUVEC inhibit: 76; H69AR inhibit: 17*; Fibroblast inh: 94

What do the screens show for `Cc1ccc(C(=O)c2cc(C)sc2NC(=O)CN2CCN(C(=O)c3ccco3)CC2)cc1`?
HUVEC inhibit: 70; H69AR inhibit: 28*; Jurkat viability: -1; Fibroblast inh: 86

What do the screens show for `Cc1cc(N2CCN(C(=O)c3ccco3)CC2)n2nc(C)c(-c3ccccc3)c2n1`?
HUVEC inhibit: 80; H69AR inhibit: 18*; Jurkat viability: 2; Fibroblast inh: 100
